The source made the active and inactive calls. No cut-off for these calls is given here.
Experiments:
[1] = test system: Mus musculus; assay: Liver toxicity in diet-induced obesity C57BL/6 mouse model at 100 mg/kg, po daily once after 10 weeks; format: organism-based; set-up: dose 100 mg/kg, route oral; details: in vivo, 1680 h
Summary of the method: (§1)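 Male C57BL/6 mice were fed a 60%-fat diet from 9 weeks of age until about 40 g, in groups of 6-10. They were dosed by oral gavage once daily in 2% HPMC + 0.2% DOSS, with 29 at 100 mg/kg and rosiglitazone at 5 mg/kg, alongside vehicle groups on lean and high-fat diet. Fed glucose was read at weeks 2, 4, 6, 8 and 10. Clinical chemistry and hematology were also measured. Analysis by ANOVA.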

[2] = Terminal half life in Sprague-Dawley rat at 100 mg/kg, po or 10 mg/kg, iv; format: ADME, organism-based; details: in vivo, read-out: beta t1/2 (converted)
Summary of the method: (§2)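 Male Sprague-Dawley rats (250 g, 3 per dose group) received 100 mg/kg by oral gavage in 2% HPMC + 0.2% DOSS, or 10 mg/kg iv by tail vein in 10% ethanol/40% PEG/50% H2O. Blood was drawn at 0.033-24 h postdose for drug levels.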

[3] = molecular target: Cytochrome P450 2C9 (Homo sapiens, UniProt P11712); assay: Inhibition of CYP2C9 at 25 uM; format: ADME
Summary of the method: (§3)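 Inhibition of CYP isozymes was tested up to a highest concentration of 25 µM.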

[4] = test system: Mus musculus; assay: Toxicity in diet-induced obesity C57BL/6 mouse model assessed as hematocrit at 100 mg/kg, po daily once for 10 weeks; format: organism-based; set-up: dose 100 mg/kg, route oral; details: in vivo, 1680 h; summary of the method: as §1
[5] = AUC in C57BL/6 mouse at 100 mg/kg, po or 10 mg/kg, iv; format: ADME, organism-based; details: plasma
Summary of the method: (§4)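 Male C57BL/6 mice (18-22 g; 3 per dose group per time point), given 100 mg/kg po as the hydrochloride salt in 2% HPMC + 0.2% DOSS, or 10 mg/kg iv by tail vein in 10% ethanol/40% polyethylene glycol/50% H2O. Plasma was taken at 5, 30, 120 and 360 min after dosing and drug levels were measured.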

[6] = test system: Mus musculus; assay: Antidiabetic activity in diet-induced obesity C57BL/6 mouse model assessed as reduction of plasma insulin level at 100 mg/kg, po daily once after 10 weeks
[7] = test system: Salmonella typhimurium; assay: Mutagenic activity in Salmonella Typhimurium TA100 in presence of S9 activation; format: toxicity, organism-based; details: salmonella enterica subsp. enterica serovar typhimurium
[8] = molecular target: Voltage-gated inwardly rectifying potassium channel KCNH2 (Homo sapiens, UniProt Q12809); assay: Inhibition of human ERG by patch clamp method
Summary of the method: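 hERG was measured by patch clamp.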

[9] = molecular target: T1, Muscarinic acetylcholine receptor M1 (Homo sapiens, UniProt P11229); assay: Inhibition of muscarinic M1 receptor
T1 sequence (P11229 whole entry): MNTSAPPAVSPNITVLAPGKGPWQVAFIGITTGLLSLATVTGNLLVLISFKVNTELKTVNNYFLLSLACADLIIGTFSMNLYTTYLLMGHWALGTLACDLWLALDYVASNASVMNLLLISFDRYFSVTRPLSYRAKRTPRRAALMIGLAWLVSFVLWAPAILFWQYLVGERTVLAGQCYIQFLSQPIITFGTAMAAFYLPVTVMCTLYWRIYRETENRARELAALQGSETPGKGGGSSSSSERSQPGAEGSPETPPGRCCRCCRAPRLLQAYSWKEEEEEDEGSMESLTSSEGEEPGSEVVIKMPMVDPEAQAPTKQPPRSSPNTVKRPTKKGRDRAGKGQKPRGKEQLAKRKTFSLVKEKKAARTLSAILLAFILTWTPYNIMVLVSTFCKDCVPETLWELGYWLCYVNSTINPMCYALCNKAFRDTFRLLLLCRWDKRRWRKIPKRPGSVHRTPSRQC

[10] = molecular target: Cytochrome P450 2C19 (Homo sapiens, UniProt P33261); assay: Inhibition of CYP2C19 at 25 uM; format: ADME; summary of the method: as §3
[11] = Cmax in C57BL/6 mouse at 100 mg/kg, po or 10 mg/kg, iv; format: ADME, organism-based; details: in vivo; summary of the method: as §4
[12] = test system: Mus musculus; assay: Toxicity in diet-induced obesity C57BL/6 mouse model assessed as white blood count at 100 mg/kg, po daily once for 10 weeks; format: organism-based; set-up: dose 100 mg/kg, route oral; details: in vivo, 1680 h; summary of the method: as §1
[13] = Cmax in Sprague-Dawley rat at 100 mg/kg, po or 10 mg/kg, iv; format: ADME, organism-based; details: in vivo; summary of the method: as §2
[14] = test system: Rattus norvegicus; assay: Antidiabetic activity in genetic Zucker fa/fa rat model assessed as increase in glucose infusion rate at 100 mg/kg, po daily once after 4 weeks by hyperinsulinemic-euglycemic clamp; format: functional
Summary of the method: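 Zucker fa/fa rats, cannulated 5 days beforehand and fasted 8 h, underwent the clamp after 4 weeks of dosing. [3-3H]glucose tracer was primed and infused, then insulin 25 (mU/kg)/min was started. Variable 50% dextrose held blood glucose at 100 mg/dL over 120 min, with tracer specific activity sampled at 110 and 120 min.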

[15] = test system: Mus musculus; assay: Antidiabetic activity in diet-induced obesity C57BL/6 mouse model assessed as reduction of fed blood glucose level at 100 mg/kg, po daily once for 1 week after 10 weeks; format: functional; set-up: scale not given: the % may be the effect or the level left; summary of the method: as §1
[16] = test system: Rattus norvegicus; assay: Antidiabetic activity in genetic Zucker fa/fa rat model assessed as reduction of fed blood glucose level at 100 mg/kg, po daily once after 3 weeks relative to control; format: functional, organism-based; set-up: dose 100 mg/kg
Summary of the method: (§5)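 Male Zucker fa/fa rats, housed singly, were gavaged daily from 7 weeks of age with 100 mg/kg or vehicle (2% HPMC + 0.2% DOSS), 5 per group. Fed tail-vein glucose was taken on day 22. Also on day 22, after an overnight fast, sodium pyruvate 1 g/kg was given ip and glucose was read at 0-90 min.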

[17] = test system: Mus musculus; assay: Antidiabetic activity in C57BL/6 mouse assessed as overt sign of hypoglycemia at 100 mg/kg, po daily once after 10 weeks; format: functional, organism-based; set-up: dose 100 mg/kg
Summary of the method: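 Lean chow-fed mice were dosed 100 mg/kg po daily in 2% HPMC + 0.2% DOSS for 10 weeks and watched for overt hypoglycemia.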

[18] = test system: Rattus norvegicus; assay: Antidiabetic activity in genetic Zucker fa/fa rat model assessed as reduction of glucose production at 100 mg/kg, po daily once after 3 weeks by pyruvate tolerance test; format: functional, organism-based; set-up: dose 100 mg/kg; summary of the method: as §5
[19] = molecular target: T2, Alpha-2A adrenergic receptor (Homo sapiens, UniProt P08913); assay: Inhibition of adrenergic alpha2A receptor
T2 sequence (P08913 whole entry): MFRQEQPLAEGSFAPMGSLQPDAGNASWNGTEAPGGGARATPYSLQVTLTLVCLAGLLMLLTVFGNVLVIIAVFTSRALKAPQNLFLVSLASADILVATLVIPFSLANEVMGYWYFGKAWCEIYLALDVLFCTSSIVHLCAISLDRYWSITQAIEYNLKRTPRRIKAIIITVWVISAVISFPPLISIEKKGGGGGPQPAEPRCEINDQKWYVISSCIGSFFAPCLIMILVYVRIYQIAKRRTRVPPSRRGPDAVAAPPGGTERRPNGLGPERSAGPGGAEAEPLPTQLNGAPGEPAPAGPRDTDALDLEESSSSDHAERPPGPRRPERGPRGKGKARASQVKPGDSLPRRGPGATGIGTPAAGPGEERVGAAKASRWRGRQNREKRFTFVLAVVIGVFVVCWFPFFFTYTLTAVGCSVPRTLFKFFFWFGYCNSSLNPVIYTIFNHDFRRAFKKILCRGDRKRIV

[20] = test system: Salmonella typhimurium; assay: Mutagenic activity in Salmonella Typhimurium TA100 in absence of S9 activation; format: toxicity, organism-based; details: salmonella enterica subsp. enterica serovar typhimurium

Cytochrome P450 2C9, sequence (P11712 whole entry): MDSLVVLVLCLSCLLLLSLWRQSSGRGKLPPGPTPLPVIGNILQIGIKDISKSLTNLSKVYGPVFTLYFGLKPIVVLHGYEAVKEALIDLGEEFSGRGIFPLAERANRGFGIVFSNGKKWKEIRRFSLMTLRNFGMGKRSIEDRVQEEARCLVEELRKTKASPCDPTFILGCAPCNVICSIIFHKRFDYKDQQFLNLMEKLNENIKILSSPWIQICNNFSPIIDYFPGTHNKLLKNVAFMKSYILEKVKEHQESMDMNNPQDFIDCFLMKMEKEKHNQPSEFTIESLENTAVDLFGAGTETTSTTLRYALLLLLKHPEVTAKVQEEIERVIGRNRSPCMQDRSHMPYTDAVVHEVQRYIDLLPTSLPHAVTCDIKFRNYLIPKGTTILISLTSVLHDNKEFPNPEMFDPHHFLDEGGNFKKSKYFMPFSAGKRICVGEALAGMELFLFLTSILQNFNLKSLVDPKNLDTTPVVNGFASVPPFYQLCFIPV
Cytochrome P450 2C19, sequence (P33261 whole entry): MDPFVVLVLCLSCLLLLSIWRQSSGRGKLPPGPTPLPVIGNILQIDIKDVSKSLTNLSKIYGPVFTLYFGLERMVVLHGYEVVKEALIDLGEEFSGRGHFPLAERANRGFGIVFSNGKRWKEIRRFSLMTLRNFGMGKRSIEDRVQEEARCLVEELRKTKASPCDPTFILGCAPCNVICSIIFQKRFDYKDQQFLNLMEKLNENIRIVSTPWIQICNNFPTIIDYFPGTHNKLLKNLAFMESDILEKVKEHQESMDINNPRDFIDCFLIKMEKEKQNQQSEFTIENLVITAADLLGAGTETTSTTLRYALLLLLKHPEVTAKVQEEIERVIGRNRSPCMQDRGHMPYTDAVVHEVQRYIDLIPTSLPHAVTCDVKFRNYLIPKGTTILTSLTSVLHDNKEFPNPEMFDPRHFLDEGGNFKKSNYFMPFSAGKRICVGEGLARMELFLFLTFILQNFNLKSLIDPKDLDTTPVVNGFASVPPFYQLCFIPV
Voltage-gated inwardly rectifying potassium channel KCNH2, sequence (Q12809 whole entry): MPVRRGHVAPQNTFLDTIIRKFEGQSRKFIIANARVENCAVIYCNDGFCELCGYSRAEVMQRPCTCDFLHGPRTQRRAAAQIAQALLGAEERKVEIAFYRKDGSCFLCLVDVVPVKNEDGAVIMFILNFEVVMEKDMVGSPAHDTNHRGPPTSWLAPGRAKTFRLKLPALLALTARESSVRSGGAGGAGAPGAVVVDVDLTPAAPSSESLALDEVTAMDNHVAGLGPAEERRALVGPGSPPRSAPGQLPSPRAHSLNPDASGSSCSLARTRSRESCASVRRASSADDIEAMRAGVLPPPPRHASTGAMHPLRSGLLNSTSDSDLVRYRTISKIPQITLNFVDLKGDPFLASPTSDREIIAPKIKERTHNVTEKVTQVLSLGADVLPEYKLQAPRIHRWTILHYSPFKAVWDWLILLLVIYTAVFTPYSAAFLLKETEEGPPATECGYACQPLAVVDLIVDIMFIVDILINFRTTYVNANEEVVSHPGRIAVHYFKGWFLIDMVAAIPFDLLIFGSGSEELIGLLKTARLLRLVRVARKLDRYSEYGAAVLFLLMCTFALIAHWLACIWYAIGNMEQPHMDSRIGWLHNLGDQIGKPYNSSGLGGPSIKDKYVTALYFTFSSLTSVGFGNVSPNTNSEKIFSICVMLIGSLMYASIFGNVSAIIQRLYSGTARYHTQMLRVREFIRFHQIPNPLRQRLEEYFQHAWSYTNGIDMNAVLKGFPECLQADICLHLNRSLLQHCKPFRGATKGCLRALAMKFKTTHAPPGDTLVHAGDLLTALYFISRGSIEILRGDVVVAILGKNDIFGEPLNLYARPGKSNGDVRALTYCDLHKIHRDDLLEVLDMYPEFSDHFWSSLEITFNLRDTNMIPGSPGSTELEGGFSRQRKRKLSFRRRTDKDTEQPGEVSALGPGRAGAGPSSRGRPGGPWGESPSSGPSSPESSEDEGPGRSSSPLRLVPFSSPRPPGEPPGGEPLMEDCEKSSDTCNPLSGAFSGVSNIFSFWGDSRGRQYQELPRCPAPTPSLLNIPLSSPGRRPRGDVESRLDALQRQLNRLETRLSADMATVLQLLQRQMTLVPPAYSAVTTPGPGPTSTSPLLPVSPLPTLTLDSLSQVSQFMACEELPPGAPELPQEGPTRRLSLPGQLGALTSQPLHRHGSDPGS

- half-life [2]: 504 min
- Activity [3]: Not Active
- AUC [5]: 7900 ng·h/mL
- IC50 [9]: 8.02 µM
- Activity [10]: Not Active
- Cmax [11]: 1000 nM
- Cmax [13]: 320 nM
- IC50 [19]: 2830 nM
SMILES: O=C(Nc1ccccc1-c1cn2c(CN3CCNCC3)csc2n1)c1cnc2ccccc2n1
- Activity [1]: Non-toxic
- Activity [4]: Active
- Activity [6]: Active
- Activity [7]: Non-toxic
- IC50 [8]: > 10 µM
- Activity [12]: Active
- Activity [14]: 35%
- Activity [15]: 15%
- Activity [16]: Active
- Activity [17]: inactive
- Activity [18]: Active
- Activity [20]: Non-toxic
